Active and inactive are the calls of the source. No cut-off for these calls is given here.
How the values were obtained:
[1] = Growth inhibition of human HepG2 cells measured after 72 hrs by MTT assay; type: functional, cell-based; details: HepG2, 72 h
In short: (§1)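 Cells seeded at 1 x 10^4/100 µL, treated 24 h later with drug diluted from 2 mmol/L DMSO stock (0.01% DMSO final), 72 h incubation. MTT added for 3 h at 37°C, formazan dissolved in 0.1 N HCl/isopropanol, OD read at 550/630 nm. Eight replicates per concentration, mean ± SD. IC50 from curve fitting. Cells kept at 37°C in humidified CO2.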

[2] = Growth inhibition of human K562 cells measured after 72 hrs by MTT assay; type: functional, cell-based; details: K562, 72 h; in short: as §1
[3] = Growth inhibition of human EAhy926 cells measured after 72 hrs by MTT assay; type: functional, cell-based; details: EA.hy 926, 72 h; in short: as §1
[4] = Cytostatic activity against human MCF10A cells assessed as cell survival up to 25 uM measured after 72 hrs by MTT assay relative to control; type: ADME, cell-based, MCF-10A; details: read-out: Survival
Sus scrofa [5] = species on record: Sus scrofa; assay: Inhibition of porcine brain tubulin polymerization at 10 uM measured every 1 min for 40 mins in presence of GTP
[6] = Cell cycle arrest in human HepG2 cells assessed as accumulation of hypoploid sub-G1 cells at growth inhibitory IC50 measured after 72 hrs by propidium iodide-staining based FACS analysis; type: functional
EA.hy 926 [7] = assay: Cytostatic activity against human EAhy926 cells up to 25 uM measured after 72 hrs by MTT assay; type: functional, cell-based; in short: as §1
HepG2 [8] = assay: Inhibition of beta-tubulin polymerization in human HepG2 cells assessed as multi-polar spindle formation at 185 to 190 nM measured after 24 hrs by DAPI staining based immunofluorescence analysis; type: cell-based
In short: (§2)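 HepG2 cells grown on coverslips were treated 24 h with 185 nM drug, with 0.01% DMSO vehicle as control. Cells fixed in 3.7% buffered paraformaldehyde and immunostained for β-tubulin (AlexaFluor-488 secondary, 40 min). F-actin labelled with phalloidin, DNA with DAPI mounting medium. Imaged by fluorescence microscopy.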

[9] = Cell cycle arrest in human HepG2 cells assessed as >4N DNA content at growth inhibitory IC50 measured after 24 hrs by propidium iodide-staining based FACS analysis relative to control; type: functional; set-up: scale not given: the % may be the effect or the level left
HepG2 [10] = assay: Cytostatic activity against human HepG2 cells up to 25 uM measured after 72 hrs by MTT assay; type: functional, cell-based; in short: as §1
Sus scrofa [11] = species on record: Sus scrofa; assay: Inhibition of porcine brain tubulin polymerization at 50 uM measured every 1 min for 40 mins in presence of GTP
[12] = Antiproliferative activity against mouse Colon 26 cells measured after 72 hrs by MTT assay; type: functional, cell-based; details: Colon 26, 72 h
In short: (§3)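 Cells seeded at 1 × 10^4 per well and left 24 h, then exposed to graded compound concentrations (stock 2 mmol/L in DMSO, final DMSO 0.01% in medium) for 72 h at 37 °C in humidified CO2. MTT (5 mg/mL) added for 3 h; formazan dissolved in 0.1 N HCl/isopropanol and read at 550/630 nm. Eight replicate wells per concentration; IC50 from curve fitting.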

HepG2 [13] = assay: Inhibition of beta-tubulin polymerization in human HepG2 cells assessed as DNA fragmentation at 185 to 190 nM measured after 24 hrs by DAPI staining based immunofluorescence analysis; type: cell-based; in short: as §2
K562 = assay: Cytostatic activity against human K562 cells up to 25 uM measured after 72 hrs by MTT assay; type: functional, cell-based; in short: as §1
Sus scrofa [14] = species on record: Sus scrofa; assay: Inhibition of porcine brain tubulin polymerization measured every 1 min for 40 mins in presence of GTP
[15] = Antiproliferative activity against CA-4-resistant human HT-29 cells measured after 72 hrs by MTT assay; type: functional, cell-based; details: HT-29, 72 h; in short: as §3
[16] = Cell cycle arrest in human HepG2 cells assessed as decrease in G0/G1 phase at growth inhibitory IC50 measured after 24 hrs by propidium iodide-staining based FACS analysis; type: functional
[17] = Antiproliferative activity against CA-4-resistant human MDA-MB-231 cells measured after 72 hrs by MTT assay; type: functional, cell-based; details: MDA-MB-231, 72 h; in short: as §1
EA.hy 926 [18] = assay: Induction of apoptosis in human EAhy926 cells assessed as increase in apoptotic cells at growth inhibitory IC50 measured after 48 hrs by Annexin V-FITC/propidium iodide staining-based flow cytometric analysis relative to control; type: functional, cell-based
[19] = Cell cycle arrest in human HepG2 cells assessed as decrease in S phase at growth inhibitory IC50 measured after 24 hrs by propidium iodide-staining based FACS analysis; type: functional
HT-29 = assay: Potency index, ratio of IC50 for combretastatin A-4 to IC50 for test compound against human HT-29 cells; type: functional
HepG2 [20] = assay: Induction of micronuclei formation in human HepG2 cells at 185 to 190 nM measured after 24 hrs by DAPI staining based immunofluorescence analysis; type: functional, cell-based; in short: as §2
[21] = Cytotoxicity against human NHEK measured after 72 hrs by MTT assay; type: toxicity; in short: as §1
[22] = Antiproliferative activity against human HaCaT cells measured after 72 hrs by MTT assay; type: functional, cell-based; in short: as §3
Sus scrofa [23] = species on record: Sus scrofa; assay: Induction of porcine brain tubulin polymerization assessed as time required to reach maxium effect at 10 uM measured every 1 min for 40 mins in presence of GTP
HepG2 [24] = assay: Inhibition of beta-tubulin polymerization in human HepG2 cells assessed as formation of pseudo G1 phase multinucleated cells at 185 to 190 nM measured after 24 hrs by DAPI staining based immunofluorescence analysis; type: cell-based; in short: as §2
EA.hy 926 [25] = assay: Antiangiogenic activity against human EAhy926 assessed as inhibition of capillary tube formation at 0.28 uM after 72 hrs by matrigel assay; type: functional
In short: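 EA.hy 926 cells (4 x 10^4) plated onto Matrigel pre-set 30 min at 37°C in complete DMEM; after 24 h medium replaced by EBM2 alone (control) or EBM2 with 0.28 µM or 0.11 µM drug. Capillary tube formation followed by inverted microscopy up to 72 h.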

[26] = Cell cycle arrest in human HepG2 cells assessed as increase in G2/M phase accumulation at growth inhibitory IC50 after 8 hrs by propidium iodide-staining based FACS analysis relative to combretastatin A-4; type: functional; set-up: scale not given: the % may be the effect or the level left
Colon 26 = assay: Potency index, ratio of combretastatin A-4 IC50 to compound IC50 for mouse Colon 26 cells; type: functional
HepG2 [27] = assay: Induction of apoptosis in human HepG2 cells assessed as necrotic cells at 0.19 to 0.28 uM measured after 48 hrs by Annexin V-FITC/propidium iodide staining-based flow cytometric analysis relative to control; type: functional
[28] = Cell cycle arrest in human HepG2 cells assessed as decrease in accumulation of G2/M phase at growth inhibitory IC50 measured after 72 hrs by propidium iodide-staining based FACS analysis; type: functional
A549 = assay: Potency index, ratio of combretastatin A-4 IC50 to compound IC50 for human A549 cells; type: functional
[29] = Antiproliferative activity against CA-4-resistant human A549 cells measured after 72 hrs by MTT assay; type: functional, cell-based; details: A549, 72 h; in short: as §3
[30] = Cell cycle arrest in human HepG2 cells assessed as accumulation in G2/M phase at growth inhibitory IC50 measured after 8 hrs by propidium iodide-staining based FACS analysis (reference value: 28%); type: functional; set-up: scale not given: the % may be the effect or the level left
[31] = Antiproliferative activity against human MCF7 cells measured after 72 hrs by MTT assay; type: functional, cell-based; details: MCF7, 72 h; in short: as §1
EA.hy 926 [32] = assay: Induction of apoptosis in human EAhy926 cells assessed as necrotic cells at 0.19 to 0.28 uM measured after 48 hrs by Annexin V-FITC/propidium iodide staining-based flow cytometric analysis relative to control; type: functional
[33] = Cell cycle arrest in human HepG2 cells assessed as accumulation of cells with 4N DNA content at growth inhibitory IC50 measured after 24 hrs by propidium iodide-staining based FACS analysis relative to control; type: functional; set-up: scale not given: the % may be the effect or the level left
HepG2 [34] = assay: Induction of apoptosis in human HepG2 cells assessed as increase in apoptotic cells at growth inhibitory IC50 measured after 48 hrs by Annexin V-FITC/propidium iodide staining-based flow cytometric analysis relative to control; type: functional, cell-based
HepG2 [35] = assay: Inhibition of beta-tubulin polymerization in human HepG2 cells assessed as mitotic slippage at 185 to 190 nM measured after 24 hrs by DAPI staining based immunofluorescence analysis; type: cell-based; in short: as §2
HepG2 [36] = assay: Inhibition of beta-tubulin polymerization in human HepG2 cells assessed as induction of mitotic ploidity at 185 to 190 nM measured after 24 hrs by DAPI staining based immunofluorescence analysis; type: cell-based; in short: as §2

COc1cc(/C=C\c2ccc3oc(=O)n(C)c3c2)cc(OC)c1OC
IC50 [1]: 39.7 µM | IC50 [2]: > 50 µM | IC50 [3]: > 50 µM

COc1ccc(/C=C\c2cccc3oc(=O)n(C)c23)cc1OC
IC50 [1]: > 50 µM | IC50 [2]: 2.07 µM | IC50 [3]: > 50 µM

COc1cc(/C=C\c2cccc3c2oc(=O)n3C)cc(OC)c1OC
IC50 [1]: 1.07 µM | IC50 [2]: 0.71 µM | IC50 [3]: 10.3 µM

COc1ccc(/C=C\c2ccc3oc(=O)n(C)c3c2)cc1OC
IC50 [1]: 42.1 µM | IC50 [2]: > 50 µM | IC50 [3]: > 50 µM

COc1cc(/C=C\c2cccc3oc(=O)n(C)c23)cc(OC)c1OC
IC50 [1]: 19 µM | IC50 [2]: 10.1 µM | IC50 [3]: 14.8 µM

COc1ccc(/C=C\c2cccc3c2oc(=O)n3C)cc1
IC50 [1]: 47.2 µM | IC50 [2]: > 50 µM | IC50 [3]: > 50 µM

COc1ccc(/C=C\c2ccc3c(c2)oc(=O)n3C)cc1
IC50 [1]: > 50 µM | IC50 [2]: > 50 µM | IC50 [3]: > 50 µM

COc1ccc(/C=C\c2cccc3c2oc(=O)n3C)cc1OC
IC50 [1]: 30.2 µM | IC50 [2]: > 50 µM | IC50 [3]: > 50 µM

COc1cc(/C=C\c2cccc3oc(=O)n(C)c23)cc(OC)c1
IC50 [1]: 18 µM | IC50 [2]: 11.3 µM | IC50 [3]: 29.4 µM

COc1ccc(/C=C\c2cccc3oc(=O)n(C)c23)cc1
IC50 [1]: 16.1 µM | IC50 [2]: 0.96 µM | IC50 [3]: 39.9 µM

COc1ccc(/C=C\c2ccc3c(c2)oc(=O)n3C)cc1OC
IC50 [1]: 38.3 µM | IC50 [2]: > 50 µM | IC50 [3]: > 50 µM

COc1ccc(/C=C\c2ccc3oc(=O)n(C)c3c2)cc1
IC50 [1]: 48.1 µM | IC50 [2]: 24.2 µM | IC50 [3]: 15.1 µM

COc1cc(/C=C\c2cccc3c2oc(=O)n3C)cc(OC)c1
IC50 [1]: 4.25 µM | IC50 [2]: 0.95 µM | IC50 [3]: 9.53 µM

COc1cc(/C=C\c2ccc3c(c2)oc(=O)n3C)cc(OC)c1OC
viability at 72 h [4]: 70% | inhibition (Sus scrofa [5]): 40% | Activity [6]: Active | Activity (EA.hy 926 [7]): Active | inhibition (HepG2 [8]): Active | Activity [9]: 9% | Activity (HepG2 [10]): Active | IC50 [1]: 0.19 µM | inhibition (Sus scrofa [11]): Active | IC50 [12]: 0.05 µM | inhibition (HepG2 [13]): Active | Activity (K562): Active | inhibition (Sus scrofa [14]): Dose-dependent effect | IC50 [15]: 0.25 µM | Activity [16]: Active | IC50 [17]: 0.168 µM | Activity (EA.hy 926 [18]): Active | Activity [19]: Active | Ratio IC50 (HT-29): >10 | Activity (HepG2 [20]): Active | Activity [21]: Non-Toxic | IC50 [22]: 0.06 µM | TIME (Sus scrofa [23]): 0.333 h | inhibition (HepG2 [24]): Active | inhibition (EA.hy 926 [25]): Active | Activity [26]: 6% | Ratio IC50 (Colon 26): 9 | Activity (HepG2 [27]): 20% | Activity [28]: Active | Ratio IC50 (A549): 50 | IC50 [2]: 0.73 µM | IC50 [29]: 0.06 µM | Activity [30]: 39% | IC50 [31]: 0.07 µM | Activity (EA.hy 926 [32]): 20% | IC50 [3]: 0.28 µM | Activity [33]: 80% | Activity (HepG2 [34]): Active | inhibition (HepG2 [35]): Active | inhibition (HepG2 [36]): Active

— ChEMBL document CHEMBL3856193, “Combretastatin A-4 analogues with benzoxazolone scaffold: Synthesis, structure and biological activity” (Eur J Med Chem, 2016)
